Screening data deposited in PubChem BioAssay by several laboratories.
Sampled rows, rich in hits. Any-hit rate of the full collection: about 4.8%.
NR3A LBD binder: binders of NR3A ligand-binding domain, primary screen, biophysical, differential scanning fluorimetry, uHTS | NR3A LBD differential scanning fluorimetry, Tm shift; 0% = protein alone, 100% = glycine-bound protein | Tm shift relative to glycine control, % at 25 µM | AID 1259313, 2017 | Glutamate receptor ionotropic, NMDA 3A (GRIN3A) ligand-binding domain | 340,000 tested, 2.5% active;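 active = melting temperature shift of at least 10% of the positive control shift, at one fixed dose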
UCH37 inh: inhibitors of human UCH37 deubiquitinase, primary screen, biochemical, Ub-AMC cleavage, fluorescence; Ubiquitin carboxyl-terminal hydrolase isozyme L5 (Homo sapiens), Q9Y5K5; purified proteasome/UCH37; inhibition, % (concentration not given with the values); 330,000 tested, 0.33% active;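 active = mean inhibition over replicate wells above about 20%, limit read from the data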;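 note: 0% = compound-free wells with enzyme and 100% = wells lacking proteasome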
Target sequence (Q9Y5K5 whole entry, looked up): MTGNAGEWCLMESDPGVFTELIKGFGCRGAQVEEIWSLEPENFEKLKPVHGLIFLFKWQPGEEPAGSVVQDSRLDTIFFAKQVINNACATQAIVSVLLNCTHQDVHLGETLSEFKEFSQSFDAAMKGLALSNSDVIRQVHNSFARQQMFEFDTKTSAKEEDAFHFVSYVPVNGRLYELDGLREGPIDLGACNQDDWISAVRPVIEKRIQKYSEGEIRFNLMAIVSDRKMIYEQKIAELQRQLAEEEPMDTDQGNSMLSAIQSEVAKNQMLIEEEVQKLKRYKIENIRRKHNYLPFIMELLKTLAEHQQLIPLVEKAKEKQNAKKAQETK
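Signal – fluorescence, ex 355 nm, em 460 nm · System – Proteasome-bound UCH37 · Input – 0.15 nM proteasome as dispensed · Timing – 30 min preincubation with enzyme, 25 min cleavage at room temperature · Read-out basis – percent inhibition of cleavage signal versus uninhibited and no-proteasome wells · Medium – Tris-HCl pH 7.4 with ATP-MgCl2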
pPAFAH inh: pPAFAH enzyme inhibitors, primary screen, biochemical, fluorescence polarization, human; Platelet-activating factor acetylhydrolase (Homo sapiens), Q13093; recombinant pPAFAH, FP-rhodamine probe fluorescence polarization; inhibition, % at 3.39 µM; 330,000 tested, 1.5% active; AID 463082, 2010;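 active = inhibition above the mean inhibition across the screen plus 3 SD, cut at about 25% in these data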;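 note: inhibitors block binding of the rhodamine activity-based probe so polarization drops; 0% = enzyme with DMSO and 100% = wells lacking pPAFAH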
PAFAH2 FP inh: PAFAH2 enzyme inhibitors, primary screen, biochemical, fluorescence polarization, human; 340,000 tested, 0.99% active; Platelet-activating factor acetylhydrolase 2, cytoplasmic (Homo sapiens), Q99487; recombinant PAFAH2, FP-rhodamine activity probe; inhibition, % at 3.39 µM;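 active = inhibition above the mean over all tested compounds plus 3 SD, cut at about 30% in these data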;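 note: inhibitors block probe labeling of enzyme so polarization drops; 0% = enzyme with DMSO and 100% = wells lacking PAFAH2 protein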
PAFAH1B2 inh: PAFAH1B2 enzyme inhibitors, primary screen, biochemical, fluorescence polarization, human; 340,000 tested, 1.2% active; recombinant PAFAH1B2, FP-rhodamine activity probe; inhibition, % at 3.39 µM; Platelet-activating factor acetylhydrolase IB subunit alpha2 (Homo sapiens), P68402; AID 492953, 2010;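 active = inhibition above the mean of all tested compounds plus 3 SD, cut at about 24% in these data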;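 note: 0% = enzyme with DMSO and 100% = wells lacking PAFAH1B2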
Target sequence (P68402 whole entry, looked up): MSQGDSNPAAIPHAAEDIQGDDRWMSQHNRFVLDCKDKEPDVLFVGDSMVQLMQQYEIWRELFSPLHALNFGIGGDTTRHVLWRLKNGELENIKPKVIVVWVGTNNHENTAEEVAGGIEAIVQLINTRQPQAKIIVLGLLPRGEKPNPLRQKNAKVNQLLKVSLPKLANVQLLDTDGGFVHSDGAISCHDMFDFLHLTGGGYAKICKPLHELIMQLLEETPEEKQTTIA
PAFAH1B3 inh: PAFAH1B3 enzyme inhibitors, primary screen, biochemical, fluorescence polarization, human. recombinant PAFAH1B3, FP-rhodamine probe. inhibition, % at 3.39 µM. 340,000 tested, 0.28% active. AID 492972, 2010;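 active = inhibition above the screen-wide average of all tested compounds plus 3 SD, cut at about 25% in these data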;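 note: 0% = enzyme with DMSO only and 100% = wells lacking PAFAH1B3 protein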
Numbers without * were called inactive; nt = not tested or not shown; + = active, no number.

SMILES	NR3A LBD binder	UCH37 inh	pPAFAH inh	PAFAH2 FP inh	PAFAH1B2 inh	PAFAH1B3 inh
COc1ccc(CNC(=O)C(=O)NCCC2CCCCN2S(=O)(=O)c2cccs2)cc1 (centres undefined)	1.1	1.4	2.3	-2.1	24.9*	-0.8
CCNC(=S)NN=Cc1cn(Cc2ccccc2F)c2ccccc12	nt	8.9	nt	nt	nt	nt
CC(=NO)C1CC(CC(=O)O)C1(C)C (centres undefined)	nt	2.3	nt	nt	nt	nt
C[C@H](CO)N1C[C@H](C)[C@@H](CN(C)S(=O)(=O)c2ccc(F)cc2)Oc2ccc(NS(=O)(=O)c3ccc(F)cc3)cc2C1=O	-7.2	-40.2	20.2	12.5	8.6	5.3
COCCNC(=O)C(=O)NN=Cc1cccs1	nt	6.0	nt	nt	nt	nt
CCCCOc1ccc(CNC(=O)NS(=O)(=O)c2ccc(OCC(C)C)cc2)cc1	4.5	0.5	1.9	-1.4	58.8*	2.9
S=C(NCC1CCCCC1)Nc1ccc(Oc2ccccc2)cc1	16.1*	4.5	-6.0	-13.2	5.0	3.6
COc1cc(C2C(C#N)=C(N)Oc3c2ccc2ccccc32)ccc1OCC(=O)Nc1ccc(C)cc1 (centres undefined)	0.9	-6.5	27.9*	-30.8	-14.5	-16.8
COc1ccc(/C=N/NC(=O)c2cccnc2)c2ccccc12	-12.2	nt	3.0	+	154.8*	198.6*
O=C(N/N=C/c1ccoc1)c1cc(Br)ccc1O	-1.2	nt	32.8*	11.6	5.5	15.2
CCCCN1CC(COCc2ccccc2)Oc2ccccc2S1(=O)=O (centres undefined)	16.8*	0.1	4.1	5.3	2.6	3.4
Cc1ccc(NC(=S)Nc2ccc3cn[nH]c3c2)cc1	19.2*	6.3	6.6	4.3	0.7	6.9
CC1(c2ccc(OC(F)F)cc2)NC(=O)N(/N=C/c2c(O)ccc3ccccc23)C1=O (centres undefined)	12.4*	nt	-9.1	-22.2	0.3	-2.5
CCCCN1CC(COCc2ccccc2)Oc2cccc(F)c2S1(=O)=O (centres undefined)	14.0*	nt	nt	-6.4	0.9	3.6
CCOC(=O)c1c2c(n(Cc3ccccc3)c1C)C(=O)C(=O)c1ccccc1-2	-2.3	nt	nt	51.9*	30.4*	78.6*
C[C@@H]1CN([C@@H](C)CO)C(=O)c2cc(NC(=O)CCC(F)(F)F)ccc2O[C@H]1CN(C)Cc1ccc(Cl)c(Cl)c1	-0.5	6.3	5.3	0.8	0.2	14.2
Cc1cccc(-c2nnc(NC(=O)c3ccco3)s2)c1	23.7*	2.3	5.1	-0.9	2.7	-1.1
CCOc1cc(C=NNC(=O)c2ccc(CN3CCOCC3)cc2)ccc1OCc1ccccc1	nt	0.3	nt	nt	nt	nt
CCOc1ccc(OCCC(=O)OCC(=O)NCc2ccccc2)cc1	1.5	2.6	31.8*	-5.6	-1.2	-3.0
O=S(=O)(N=C(NS(=O)(=O)c1ccccc1)c1ccccc1)c1ccccc1	nt	1.8	nt	nt	nt	nt
CC(=NOC(=O)c1c(F)cccc1F)c1nccs1	nt	1.9	nt	nt	nt	nt
CC(=O)Nc1nc(C)c(-c2csc(Nc3ccccn3)n2)s1	21.8*	-76.7	20.1	1.4	2.6	12.8
CCCc1ccc(OC(=O)c2ccc(O)cc2Cl)cc1	16.2*	1.9	3.8	-5.4	2.5	3.5
CC(C)(C)OC(=O)NN=Cc1ccc(OC(=O)c2ccco2)cc1	nt	2.8	nt	nt	nt	nt
CCOC(=O)N1CCN(C(=O)COC(=O)Cc2ccc(Cl)cc2)CC1	-2.3	6.7	34.1*	4.4	4.7	7.9
SMILES	NR3A LBD binder	UCH37 inh	pPAFAH inh	PAFAH2 FP inh	PAFAH1B2 inh	PAFAH1B3 inh
Nc1c(C(=O)N/N=C/c2ccccc2)cnn1-c1ccccc1	14.8*	nt	2.0	0.3	5.1	12.2
O=C(Nc1ccc(NC(=S)NC(=O)c2ccco2)cc1)c1ccccc1	15.1*	2.6	-1.1	-8.1	-0.8	-0.5
Cc1ccc(C=NNC(=O)Cn2cnc3ccccc32)cc1	nt	2.9	nt	nt	nt	nt
Oc1c(Cl)cc(Cl)cc1CNc1nc2ccccc2[nH]1	10.3*	3.2	18.3	19.8	6.3	9.3
O=C(Nc1ccccc1F)Nc1cc(S(=O)(=O)N2CCOCC2)ccc1N1CCCC1	-0.9	-0.4	3.6	20.1	1.2	12.4
CCOC(=O)N1CCN(C(=O)Cc2ccc(Cl)cc2)CC1	-9.4	0.4	0.8	1.5	2.8	6.2
O=C(CCc1ccccc1)NNC(=S)NCc1ccc(Cl)cc1	-1.2	0.5	27.6*	-2.2	24.8*	7.5
Clc1ccc(N2CCN(/N=C/c3ccncc3)CC2)cc1	0.0	nt	5.4	4.2	26.9*	1.1
COc1cccc(NC(=O)c2cc3ccccc3oc2=NO)c1	nt	3.9	nt	nt	nt	nt
COc1ccc2cc(C=NNC(=O)CN(c3ccccc3)S(=O)(=O)c3ccccc3)c(Cl)nc2c1	nt	-366.7	nt	nt	nt	nt
COc1ccc(CN(C(=S)Nc2ccccc2)C2CC(=O)N(c3ccc(Cl)cc3)C2=O)cc1 (centres undefined)	24.5*	3.8	4.1	1.7	13.1	-2.1
COc1ccc(NC(=O)ON=Cc2ccccc2Cl)cc1	nt	3.1	nt	nt	nt	nt
Cc1cccc(C)c1NC(=O)COc1cccc(C=NNC(=O)C(=O)NCc2ccccc2)c1	nt	2.7	nt	nt	nt	nt
C/C(=N\NC(=O)c1ccccc1C)c1cccc([N+](=O)[O-])c1	-2.9	nt	-2.5	-6.9	6.0	-0.8
COc1ccc(Nc2cc(Nc3cc(OC)c(OC)c(OC)c3)ncn2)cc1	13.6*	3.5	8.8	1.1	-0.5	5.8
CCC(=O)Nc1ccc(S(=O)(=O)Nc2cccc(C)c2)cc1OC	1.0	-0.1	30.2*	7.2	1.7	9.8
COc1ccc(-n2nc3ccc(NS(C)(=O)=O)cc3n2)cc1Cl	21.7*	-54.8	6.3	7.3	-0.2	-7.4
CN(C)CC[C@@H](c1ccc(Cl)cc1)c1ccccn1	-2.2	-0.8	-2.6	0.9	-0.1	1.4
Cc1cccc(N2CSC3=C(C#N)C(c4ccc(C)o4)CC(=O)N3C2)c1 (centres undefined)	nt	nt	47.2*	nt	nt	nt
O=C(NCCc1ccc(Cl)cc1)C1CCCN1C(=O)Nc1ccccc1 (centres undefined)	0.4	5.3	1.2	2.5	25.6*	8.5
S=C(NCCc1ccccc1)N1CCc2ccccc2C1	-8.0	21.9*	-2.9	4.7	0.0	6.6
CC(=O)Nc1ccc(S(=O)(=O)N(C)CC(=O)NN=Cc2ccncc2)cc1	nt	3.8	nt	nt	nt	nt
CC(=NNC(N)=O)c1ccc(Cl)cc1	nt	-3.9	nt	nt	nt	nt
COc1ccc(NC(=O)CCC(=O)NN=Cc2ccc([N+](=O)[O-])s2)cc1	nt	9.2	nt	nt	nt	nt
CCOc1cc(C)c(Cl)cc1S(=O)(=O)NCc1ccco1	19.6*	3.0	0.5	-1.0	-0.8	-2.4
